# Assay results from ChEMBL document CHEMBL1649273, “In vivo activity of a novel anti-methicillin-resistant Staphylococcus aureus cephalosporin, ceftaroline, against vancomycin-susceptible and -resistant Enterococcus faecalis strains in a rabbit endocarditis model: a comparative study with linezolid and vancomycin” (2009).
# Activity calls are given as the source filed them. No cut-off for these calls is given here.
# Tests used:
# [1] = test system: Enterococcus faecalis; experiment: Antibacterial activity against vancomycin-susceptible Enterococcus faecalis EF 12704 infected in New Zealand White rabbit assessed as log reduction of bacterial count in aortic valve vegetations at 10 mg/kg, administered through ear vein every 12 hrs for 4 days; assay type: functional
# Outline: (§1)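 New Zealand White rabbits were anesthetized and given left-ventricular catheters. Endocarditis was induced 24 h later with 10^8 CFU E. faecalis. From 24 h post-inoculation, drug was given via the marginal ear vein by computer-controlled pump, simulating human pharmacokinetics of 600 mg every 12 h (10 mg/kg/12 h). After 4 days, aortic vegetations were excised, weighed, homogenized in 0.5 ml saline and cultured quantitatively on agar for 24 h at 37°C.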
# [2] = test system: Enterococcus faecalis; experiment: Antibacterial activity against vancomycin-susceptible Enterococcus faecalis EF 12704 infected in New Zealand White rabbit assessed as reduction of bacterial count in aortic valve vegetations at 10 mg/kg, administered through ear vein every 12 hrs for 4 days (reference value: 8.56 +/- 0.74 CFU/g); assay type: functional; outline: as §1
# [3] = test system: Enterococcus faecalis; experiment: Antibacterial activity against vancomycin-susceptible Enterococcus faecalis EF 12704 assessed as log reduction in bacterial count at 12 mg/l after 24 hrs by time kill assay; assay type: functional
# Outline: (§2)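 Time-kill experiments used an inoculum of 5 × 10^6 CFU/ml, with bacterial counts followed over 24 h.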
# [4] = test system: Enterococcus faecalis; experiment: Antibacterial activity against vancomycin-susceptible Enterococcus faecalis EF 12704 assessed as bactericidal activity at 25 mg/l after 24 hrs by time kill assay; assay type: functional, organism-based; outline: as §2
# [5] = test system: Enterococcus faecalis; experiment: Antibacterial activity against vancomycin-resistant Enterococcus faecalis EF NJ1 assessed as bactericidal activity at 25 mg/l after 24 hrs by time kill assay; assay type: functional, organism-based; outline: as §2
# [6] = test system: Enterococcus faecalis; experiment: Antibacterial activity against vancomycin-resistant Enterococcus faecalis EF NJ1 infected in New Zealand White rabbit assessed as log reduction of bacterial count in aortic valve vegetations at 10 mg/kg, administered through ear vein every 12 hrs for 4 days; assay type: functional; outline: as §1
# [7] = test system: Enterococcus faecalis; experiment: Antibacterial activity against vancomycin-susceptible Enterococcus faecalis EF 12704 infected in New Zealand White rabbit assessed as reduction of bacterial count in aortic valve vegetations administered through ear vein every 12 hrs for 4 days (reference value: 8.56 +/- 0.74 CFU/g); assay type: functional
# [8] = test system: Enterococcus faecalis; experiment: Antibacterial activity against vancomycin-resistant Enterococcus faecalis EF NJ1 infected in New Zealand White rabbit assessed as reduction of bacterial count in aortic valve vegetations administered through ear vein every 12 hrs for 4 days (reference value: 8.60 +/- 0.54 CFU/g); assay type: functional
SMILES,log10CFU/g [1],log10CFU/g [2],log10CFU/ml [3],Activity [4],Activity [5],log10CFU/g [6],log10CFU/g [7],log10CFU/g [8]
CC(=O)NC[C@H]1CN(c2ccc(N3CCOCC3)c(F)c2)C(=O)O1 [LINEZOLID],>3,6.88,1,,,,,
CN[C@H](CC(C)C)C(=O)N[C@H]1C(=O)N[C@@H](CC(N)=O)C(=O)N[C@H]2C(=O)N[C@H]3C(=O)N[C@H](C(=O)N[C@H](C(=O)O)c4cc(O)cc(O)c4-c4cc3ccc4O)[C@H](O)c3ccc(c(Cl)c3)Oc3cc2cc(c3O[C@@H]2O[C@H](CO)[C@@H](O)[C@H](O)[C@H]2O[C@H]2C[C@](C)(N)[C@H](O)[C@H](C)O2)Oc2ccc(cc2Cl)[C@H]1O [VANCOMYCIN],2,,,inactive,inactive,2,6.7,8.01
